# Screens deposited in PubChem BioAssay by several laboratories.
# ABCB1 block: ABCB1 efflux pump inhibitors, primary screen, cell-based, multiplex, flow cytometry, ABCG2 counter-screen; ATP-dependent translocase ABCB1 (Homo sapiens), P08183; CCRF-Adr cells, JC-1 efflux; inhibition, % at 6.6 µM; actives 0.067% (n = 190,000); in the data active = inhibition above about 40%;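 note: 0% = vehicle and 100% = reference inhibitor; higher value means more JC-1 retained so stronger ABCB1 efflux block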
# WT yeast gro inh: growth inhibition of WT strain, primary screen, mitochondrial fusion inhibitor project, WT and mutant strains, chemical genetic | mitochondrial fusion phenotypic screen | inhibition, % at 10 µM | actives 2.1% (n = 190,000); in the data active = inhibition above about 58%; tested in S. cerevisiae
# MEKK3 PB1 HTS: modulators of MEKK3-MEK5 PB1 binding, primary screen, biochemical, wildtype MEKK3, multiplex bead flow cytometry, Alexa488-MEK5. Mitogen-activated protein kinase kinase kinase 3 (Homo sapiens), Q99759. bead-based flow cytometry, Alexa488-MEK5 binding to MEKK3; actives lie on both sides; 0 = blocked by unlabeled MEK5, 100 = vehicle. binding response (% of control), % at 10 µM. actives 1.4% (n = 290,000);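 active = binding response more than 3 SD above or below the average of its plate-row segment, actives on both sides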;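 note: Alexa488 bead fluorescence after subtracting the streptavidin-only scavenger bead signal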
# Target sequence (Q99759 whole entry, looked up): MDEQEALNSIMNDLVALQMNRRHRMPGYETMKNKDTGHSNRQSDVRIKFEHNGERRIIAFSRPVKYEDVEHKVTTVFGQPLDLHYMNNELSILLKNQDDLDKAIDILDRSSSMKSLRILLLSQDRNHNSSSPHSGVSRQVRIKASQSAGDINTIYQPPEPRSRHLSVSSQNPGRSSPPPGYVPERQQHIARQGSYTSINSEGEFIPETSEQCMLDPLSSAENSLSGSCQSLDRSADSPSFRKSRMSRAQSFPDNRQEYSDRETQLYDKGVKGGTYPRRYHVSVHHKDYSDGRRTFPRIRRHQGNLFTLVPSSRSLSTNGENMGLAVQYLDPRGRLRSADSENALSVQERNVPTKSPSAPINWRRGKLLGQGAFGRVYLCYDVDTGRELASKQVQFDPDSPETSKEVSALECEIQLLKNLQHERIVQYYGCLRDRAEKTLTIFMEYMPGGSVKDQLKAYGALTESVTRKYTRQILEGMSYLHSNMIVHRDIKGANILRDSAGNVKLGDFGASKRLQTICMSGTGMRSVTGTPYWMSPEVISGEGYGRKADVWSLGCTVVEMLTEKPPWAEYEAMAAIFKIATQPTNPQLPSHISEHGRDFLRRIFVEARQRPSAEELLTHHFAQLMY
# MEKK2 mut-MEK5: MEK5 binding signal on mutant MEKK2 PB1, primary screen, biochemical, multiplex bead flow cytometry, Alexa488-MEK5; Alexa488-MEK5 binding to MEKK2 mutant; percent response, % at 10 µM; actives 0.35% (n = 290,000); AID 1530, 2009; in the data active = percent response above about 24%, passing the limit was not always enough
# ABCG2 block: ABCG2 efflux pump inhibitors, primary screen, multiplex with ABCB1, IgMXP3 cells, flow cytometry; Broad substrate specificity ATP-binding cassette transporter ABCG2 (Homo sapiens), Q9UNQ0; JC-1 efflux; inhibition, % at 6.6 µM; actives 0.1% (n = 190,000);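 active = inhibition above 80%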;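 note: 0% = DMSO and 100% = nicardipine control wells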
#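 Test system: IgMXP3 (ABCG2) plus far-red-tagged CCRF-Adr (ABCB1) cells / Amount: 3 million cells/mL in well / Reagent: JC-1 transporter substrate / Timing: 10 min compound exposure, 25 °C / Signal: flow cytometry, 530 nm JC-1 signal / Read-out: percent efflux inhibition, scaled nicardipine 100% to DMSO 0% / Benchmarks: nicardipine as high control, DMSO as low control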
# MEKK2wt PB1 HTS: modulators of MEK5 binding to wildtype MEKK2, primary screen, biochemical, multiplex bead flow cytometry, Alexa488-MEK5; Alexa488-MEK5 binding to MEKK2 WT; actives lie on both sides; binding response (% of control), % at 10 µM; actives 1.1% (n = 290,000); AID 1531, 2009; in the data active = binding response below about 67% or above about 130%
# * hit, by the source's call; x = no result given; [ ] = another dose, or the depositor's remark. This is a sample that favours compounds with a hit; in the whole collection about 3.5% have one here.
SMILES,ABCB1 block,WT yeast gro inh,MEKK3 PB1 HTS,MEKK2 mut-MEK5,ABCG2 block,MEKK2wt PB1 HTS
O=C(OC(C(=O)Nc1cc(Cl)cc(Cl)c1)c1ccccc1)C1=COCCO1 (configuration not stated),19,58*,97,-2,13,92
O=C(NCC1CCCO1)C(c1ccc(F)cc1)N(Cc1ccc2c(c1)OCO2)C(=O)c1ccc(CN2CCOCC2)o1 (configuration not stated),0,0,108,0,0,102
COc1cc(CNCCO)cc(Br)c1OCc1ccccc1Cl,0,79*,x,x,-1,x
CC(C)(C)C1CCc2sc(-c3nnc(CCl)o3)cc2C1 (configuration not stated),-1,68*,113,-2,-2,102
O=C(c1ccccc1)N1N=C(c2ccccc2)CC1c1ccccc1O (configuration not stated),0,67*,107,0,3,98
CNC(=S)N(CCc1c(C)[nH]c2ccc(Cl)cc12)Cc1cccnc1,x,x,105,11,x,108
S=c1[nH]nc(-c2cc3ccccc3o2)n1Cc1ccccc1,-1,65*,74,-13,0,97
OC(CNCc1ccc(Cl)cc1)(c1ccccc1)c1ccc(F)cc1 (configuration not stated),1,71*,102,5,4,118
Cc1ccc(C(=O)N[C@@H](C)CN2C3=NC[C@H](C)N3C[C@H]2Cc2ccc(O)cc2)cc1Br,x,x,88,11,x,91
CC(=O)c1ccc(N(CC(=O)NCCc2ccccc2)C(=O)c2csnn2)cc1,x,x,104,6,x,107
COc1cc(C(=O)N/N=C(\c2ccccc2)c2ccccn2)cc(OC)c1OC,1,3,134*,0,30,106
Cc1n[nH]c(=S)n1/N=C/c1ccc(OCc2ccc(Cl)cc2)cc1,0,24,96,-6,-2,93
NC1=NC(=O)/C(=C/c2cn(CCC(=O)O)nc2-c2ccc(Cl)cc2)S1,-1,-16,108,0,-3,107
Cc1ccc(C(=O)NNC(=S)NC(=O)COc2ccccc2)cc1,0,84*,98,-1,-1,94
CN(C(=O)c1cccc(C(F)(F)F)c1)C1CCCc2ccccc21 (configuration not stated),x,x,1.0*[inhibitor],-38,x,0.0*[inhibitor]
O=C(NCc1ccccc1Cl)C(=O)NCC1OCCN1S(=O)(=O)c1cccs1 (configuration not stated),0,-24,x,x,1,x
Cc1c(C(=O)Nc2ccccc2)csc1-c1ccccc1,-1,31,103,-1,16,99
COc1cc(CNC(C)c2ccccc2)cc(Cl)c1OCC(=O)Nc1ccccc1 (configuration not stated),7,29,100,10,14,125
Cc1cccc(C(=O)N2CCc3cc(-c4csc(NC(=O)CN5CCCC5)n4)ccc32)c1,x,x,105,25*,x,121
CN(NS(=O)(=O)c1ccc(Br)cc1)c1nc(C(F)(F)F)nc2ccccc12,0,77*,100,-11,1,98
Cc1nc2c(-c3ccccc3)c(C)nn2c(C)c1CCC(=O)NCc1ccco1,0,12,106,14,8,107
O=C(CCC(F)(F)F)N1CCCC(N2CCN(c3cccc(Cl)c3)CC2)C1 (configuration not stated),x,x,108,8,x,115
CN1CCN(c2ccc(NC(=O)c3cccc(OCc4ccccc4)c3)cc2)CC1,0,17,x,x,5,x
COc1ccc(OCC(=O)Nc2ccc3c(c2)nc(CN2CCCC2)n3C)cc1,0,-4,98,4,4,102
O=C1CC(c2cccc(Br)c2)c2cc3c(cc2N1)CCC3 (configuration not stated),0,87*,x,x,0,x
SMILES,ABCB1 block,WT yeast gro inh,MEKK3 PB1 HTS,MEKK2 mut-MEK5,ABCG2 block,MEKK2wt PB1 HTS
Cc1cc(N2CCN(C(=O)c3ccco3)CC2)n2nc(C)c(-c3ccccc3)c2n1,0,63*,111,2,-1,98
Cc1ccc(C)c(N(CC(=O)NC2CCCCC2)C(=O)CNC(=O)c2ccco2)c1,x,x,105,8,x,107
Cc1ccc(C)c(SCC(=O)Nc2nnc(-c3ccccc3)o2)c1,1,73*,x,x,8,x
CCc1n[nH]c(=S)n1/N=C/c1ccc2c(c1)OCO2,-3,15,82,-9,-4,91
COc1ccc(-c2cc(-c3nnc(COC(=O)c4ccncc4)o3)c3ccccc3n2)cc1OC,1,-1,102,-3,5,96
Cc1cccc(-n2c(=O)c3c(n4cnnc24)-c2ccccc2CC32CCCCC2)c1,3,74*,103,4,4,97
CC(CC(=O)Nc1ccc(Cl)c([N+](=O)[O-])c1)c1ccccc1 (configuration not stated),1,80*,105,6,4,110
CCN(CC)CC(=O)N1N=C(c2cccs2)CC1c1ccco1 (configuration not stated),1,-12,102,11,3,103
Cc1sc2nc(CN3CCCCC3)nc(N3CCN(C(=O)c4ccco4)CC3)c2c1C,1,0,101,9,3,104
OC1(c2ccc(Cl)c(Cl)c2)C[n+]2ccccc2N1Cc1ccccc1 (configuration not stated),x,x,102,9,x,115
COc1nc(-c2ccccc2)ccc1-c1noc(-c2ccccc2)n1,0,1,105,1,-1,100
CCn1c(C)c(C)c2cc(C(=O)NCCCN3CCCC3)ccc21,x,x,104,14,x,144*
COc1ccc2[nH]c3c(=O)n(CCCCC(=O)NCCC(C)C)c(=S)[nH]c3c2c1,1,1,98,2,-4,97
Cc1ccc2cc(/C=N/Nc3nc4ccccc4[nH]3)c(Cl)nc2c1,-1,59*,103,5,-3,109
CCN(CC)S(=O)(=O)c1cnccc1N1CCN(c2cccc(Cl)c2)CC1,1,58*,87,-4,2,92
CCN(CC)c1nc(-c2ccccc2)ncc1S(=O)(=O)c1ccc(C)cc1,2,62*,104,11,7,117
CCCCn1c(-c2csc(CCC)c2)n[nH]c1=S,-1,73*,96,-12,-6,88
CCOC(=O)c1sc2nc(CSc3ccccc3)nc(N3CCC(C(N)=O)CC3)c2c1C,1,71*,105,-5,2,95
O=C(Nc1cccc(C(F)(F)F)c1)c1cccnc1NCCc1ccccc1,1,87*,105,32,6,135
CC(=O)N1N=C(c2ccc(C)cc2)OC1c1ccc(C(C)C)cc1 (configuration not stated),0,69*,102,-3,3,95
O=C(CN1C(=O)NC(CCc2ccccc2)C1=O)NC1CC1 (configuration not stated),0,-7,85,-4,0,96
